Assay results published in ChEMBL document CHEMBL1154352, “Toll-like receptor 7 selective synthetic oligoribonucleotide agonists: synthesis and structure-activity relationship studies” (J Med Chem, 2009).
Active and inactive are the calls of the source. No cut-off for these calls is given here.

Experiments:
[1] = Metabolic stability in human serum assessed as full length product remaining after 10 mins by HPLC; type: ADME, cell-free; conditions: read-out: Stability
Outline: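 About 0.5 A260 units compound in 1% human serum in PBS, 37 °C; aliquot taken at 10 min, analysed by anion-exchange HPLC for percent intact full-length product.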

[2] = target: T1, Toll-like receptor 8 (Homo sapiens) (UniProt Q9NR97); assay: Activation of human TLR8 expressed in HEK293XL assessed as fold induction of NF-kappaB activity at 50 ug/ml after 18 hrs by reporter gene assay relative to control
T1 sequence (whole entry): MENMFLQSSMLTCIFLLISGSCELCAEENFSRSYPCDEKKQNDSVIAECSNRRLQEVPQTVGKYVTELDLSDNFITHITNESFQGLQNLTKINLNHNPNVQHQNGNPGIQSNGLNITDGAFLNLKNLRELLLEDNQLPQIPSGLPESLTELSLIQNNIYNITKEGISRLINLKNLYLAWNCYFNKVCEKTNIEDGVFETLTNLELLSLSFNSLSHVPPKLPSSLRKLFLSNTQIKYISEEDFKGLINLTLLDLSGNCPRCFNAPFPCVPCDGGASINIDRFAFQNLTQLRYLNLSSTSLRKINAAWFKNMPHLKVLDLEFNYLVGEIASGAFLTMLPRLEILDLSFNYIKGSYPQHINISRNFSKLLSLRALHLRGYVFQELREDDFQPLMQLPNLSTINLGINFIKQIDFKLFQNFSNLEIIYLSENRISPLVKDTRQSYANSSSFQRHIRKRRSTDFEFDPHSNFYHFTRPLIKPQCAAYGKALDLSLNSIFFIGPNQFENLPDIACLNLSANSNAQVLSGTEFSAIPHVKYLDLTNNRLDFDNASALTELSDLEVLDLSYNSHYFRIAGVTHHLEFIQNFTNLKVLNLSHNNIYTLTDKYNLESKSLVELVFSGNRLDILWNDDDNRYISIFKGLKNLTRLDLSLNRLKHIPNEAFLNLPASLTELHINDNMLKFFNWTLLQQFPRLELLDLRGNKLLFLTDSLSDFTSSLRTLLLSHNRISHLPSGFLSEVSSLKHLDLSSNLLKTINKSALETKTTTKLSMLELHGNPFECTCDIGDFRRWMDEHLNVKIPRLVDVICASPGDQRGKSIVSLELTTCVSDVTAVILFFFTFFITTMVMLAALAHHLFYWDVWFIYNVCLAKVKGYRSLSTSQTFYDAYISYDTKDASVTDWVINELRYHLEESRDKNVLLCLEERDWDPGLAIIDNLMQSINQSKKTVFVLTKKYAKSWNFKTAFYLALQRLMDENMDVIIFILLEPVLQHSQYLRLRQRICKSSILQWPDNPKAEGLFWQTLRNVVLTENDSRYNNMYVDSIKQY
Outline: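 HEK293 cells stably expressing human TLR7 or TLR8, transiently transfected with SEAP reporter plasmid; medium replaced, SIMRA compounds added, 18 h incubation. Supernatant SEAP measured by QuantiBlue; expressed as fold increase in NF-κB activity over PBS control. Tabulated data at 50 μg/mL, representative of three independent experiments.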

[3] = species on record: Homo sapiens; assay: Ratio of human TLR7 activity to human TLR8 activity
Outline: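 TLR7/TLR8 ratio computed from fold NF-κB (SEAP reporter) activation in HEK293 cells stably expressing human TLR7 versus TLR8, compounds at 50 μg/mL, 18 h exposure; representative of three independent experiments.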

[4] = target: Toll-like receptor 3 (Homo sapiens) (UniProt O15455); assay: Activation of human TLR3 expressed in HEK293 assessed as induction of NF-kappaB activity reporter gene assay; type: cell-based
[5] = species on record: Homo sapiens; assay: Immunostimulatory activity in human pDC assessed as induction of IFNalpha at 100 ug/ml after 24 hrs; type: functional
Outline: (§1)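 Human pDCs plated at 1 × 10^6 cells/mL; compounds in PBS added, 37 °C for 24 h; supernatant cytokines/chemokines by human Luminex multiplex kit.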

[6] = test system: PBMC; assay: Immunomodulatory activity in human PBMC assessed as induction of IL12 at 50 ug/ml after 24 hrs; type: functional, cell-based
Outline: (§2)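 Human PBMCs plated at 5 × 10^6 cells/mL; compounds dissolved in PBS added at various concentrations, 37 °C for 24 h. Supernatant cytokines/chemokines quantified with human Luminex multiplex kit.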

[7] = test system: PBMC; assay: Immunomodulatory activity in human PBMC assessed as induction of TNFalpha at 50 ug/ml after 24 hrs; type: functional, cell-based; outline: as §2
[8] = test system: PBMC; assay: Immunomodulatory activity in human PBMC assessed as induction of IFNalpha at 50 ug/ml after 24 hrs; type: functional, cell-based; outline: as §2
[9] = test system: PBMC; assay: Immunomodulatory activity in human PBMC assessed as induction of MIP1alpha at 50 ug/ml after 24 hrs; type: functional, cell-based; outline: as §2
[10] = test system: PBMC; assay: Immunomodulatory activity in human PBMC assessed as induction of MIP1beta at 50 ug/ml after 24 hrs; type: functional, cell-based; outline: as §2
[11] = test system: PBMC; assay: Immunomodulatory activity in human PBMC assessed as induction of IP10 at 50 ug/ml after 24 hrs; type: functional, cell-based; outline: as §2
[12] = test system: PBMC; assay: Immunomodulatory activity in human PBMC assessed as induction of MCP1 at 50 ug/ml after 24 hrs; type: functional, cell-based; outline: as §2
[13] = test system: PBMC; assay: Immunomodulatory activity in human PBMC assessed as induction of IL6 at 50 ug/ml after 24 hrs; type: functional, cell-based; outline: as §2
[14] = test system: PBMC; assay: Immunomodulatory activity in human PBMC assessed as induction of IL1-beta at 50 ug/ml after 24 hrs; type: functional, cell-based; outline: as §2
[15] = species on record: Homo sapiens; assay: Immunostimulatory activity in human pDC assessed as induction of IL6 at 100 ug/ml after 24 hrs; type: functional; outline: as §1
[16] = species on record: Homo sapiens; assay: Immunostimulatory activity in human mDC assessed as induction of IFNalpha at 100 ug/ml after 24 hrs; type: functional
Outline: (§3)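 Human mDCs isolated from PBMCs by CD19+ B-cell depletion then BDCA1 positive selection; plated at 1 × 10^6 cells/mL, compounds in PBS, 37 °C for 24 h; supernatant cytokines by human Luminex multiplex. Representative of four independent experiments.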

[17] = species on record: Homo sapiens; assay: Immunostimulatory activity in human mDC assessed as induction of IP10 at 100 ug/ml after 24 hrs; type: functional; outline: as §3
[18] = species on record: Homo sapiens; assay: Immunostimulatory activity in human mDC assessed as induction of IL12 at 100 ug/ml after 24 hrs; type: functional; outline: as §3
[19] = species on record: Homo sapiens; assay: Immunostimulatory activity in human mDC assessed as induction of IL6 at 100 ug/ml after 24 hrs; type: functional; outline: as §3
[20] = species on record: Homo sapiens; assay: Immunostimulatory activity in human mDC assessed as induction of TNFalpha at 100 ug/ml after 24 hrs; type: functional; outline: as §3
[21] = test system: Mus musculus; assay: Immunomodulatory activity in C57BL/6 mouse assessed as induction of IL12 release at 25 mg/kg, sc after 2 hrs by ELISA; type: functional, organism-based; parameters: dose 25 mg/kg
Outline: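 Female C57BL/6 wild-type mice, 5–8 weeks old, n=3; compounds given subcutaneously at 10 or 25 mg/kg. Retro-orbital blood at 2 h; serum cytokines by mouse Luminex multiplex or IL-12 ELISA.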

[22] = test system: PBMC; assay: Immunomodulatory activity in human PBMC assessed as induction of IFN-alpha at 100 ug/ml after 24 hrs

Toll-like receptor 3 (Homo sapiens), sequence (O15455 whole entry): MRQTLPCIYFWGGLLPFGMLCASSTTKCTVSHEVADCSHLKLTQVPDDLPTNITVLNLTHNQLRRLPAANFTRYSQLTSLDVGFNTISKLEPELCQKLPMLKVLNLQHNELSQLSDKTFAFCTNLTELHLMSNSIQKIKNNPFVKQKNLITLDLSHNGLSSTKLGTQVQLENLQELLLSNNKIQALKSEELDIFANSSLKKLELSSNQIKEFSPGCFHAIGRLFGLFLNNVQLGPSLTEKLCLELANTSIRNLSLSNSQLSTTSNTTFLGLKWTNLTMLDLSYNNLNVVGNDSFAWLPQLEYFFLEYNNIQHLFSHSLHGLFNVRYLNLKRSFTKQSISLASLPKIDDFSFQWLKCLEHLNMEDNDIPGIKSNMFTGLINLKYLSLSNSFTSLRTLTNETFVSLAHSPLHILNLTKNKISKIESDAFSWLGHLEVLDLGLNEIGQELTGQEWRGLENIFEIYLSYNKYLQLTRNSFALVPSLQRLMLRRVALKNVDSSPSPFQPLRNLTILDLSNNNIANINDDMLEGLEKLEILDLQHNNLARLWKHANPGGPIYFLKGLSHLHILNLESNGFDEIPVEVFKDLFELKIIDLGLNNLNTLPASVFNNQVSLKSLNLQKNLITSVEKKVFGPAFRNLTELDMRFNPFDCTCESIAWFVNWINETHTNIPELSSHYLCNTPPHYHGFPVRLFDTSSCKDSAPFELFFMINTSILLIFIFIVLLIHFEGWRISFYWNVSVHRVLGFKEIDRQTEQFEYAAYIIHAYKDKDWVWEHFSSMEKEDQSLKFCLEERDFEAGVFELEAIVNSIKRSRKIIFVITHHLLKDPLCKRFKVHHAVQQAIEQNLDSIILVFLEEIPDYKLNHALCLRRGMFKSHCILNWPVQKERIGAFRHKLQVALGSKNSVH

Nc1ccn([C@@H]2O[C@H](CO[C@H]3[C@@H](O)[C@H](n4cnc5c(N)ncnc54)O[C@@H]3COP(=O)(S)O[C@H]3[C@@H](O)[C@H](n4ccc5c(=O)[nH]c(N)nc54)O[C@@H]3COP(=O)(S)O[C@H]3[C@@H](O)[C@H](n4ccc(=O)[nH]c4=O)O[C@@H]3COP(=O)(S)O[C@H]3[C@@H](O)[C@H](n4cnc5c(N)ncnc54)O[C@@H]3COP(=O)(S)O[C@H]3[C@@H](O)[C@H](n4ccc5c(=O)[nH]c(N)nc54)O[C@@H]3COP(=O)(S)O[C@H]3[C@@H](O)[C@H](n4ccc(=O)[nH]c4=O)O[C@@H]3CO)[C@@H](OP(=O)(S)OC[C@H]3O[C@@H](n4ccc5c(=O)[nH]c(N)nc54)[C@H](O)[C@@H]3OP(=O)(S)OC[C@H]3O[C@@H](n4cnc5c(N)ncnc54)[C@H](O)[C@@H]3OP(=O)(S)OC[C@H]3O[C@@H](n4ccc(=O)[nH]c4=O)[C@H](O)[C@@H]3OP(=O)(S)OC[C@H]3O[C@@H](n4ccc(=O)[nH]c4=O)[C@H](O)[C@@H]3OP(=O)(S)OCC(O)COP(=O)(S)O[C@H]3[C@@H](O)[C@H](n4ccc(=O)[nH]c4=O)O[C@@H]3COP(=O)(S)O[C@H]3[C@@H](O)[C@H](n4ccc(=O)[nH]c4=O)O[C@@H]3COP(=O)(S)O[C@H]3[C@@H](O)[C@H](n4cnc5c(N)ncnc54)O[C@@H]3COP(=O)(S)O[C@H]3[C@@H](O)[C@H](n4ccc5c(=O)[nH]c(N)nc54)O[C@@H]3COP(=O)(S)O[C@H]3[C@@H](O)[C@H](n4ccc(N)nc4=O)O[C@@H]3CO[C@H]3[C@@H](O)[C@H](n4cnc5c(N)ncnc54)O[C@@H]3COP(=O)(S)O[C@H]3[C@@H](O)[C@H](n4ccc5c(=O)[nH]c(N)nc54)O[C@@H]3COP(=O)(S)O[C@H]3[C@@H](O)[C@H](n4ccc(=O)[nH]c4=O)O[C@@H]3COP(=O)(S)O[C@H]3[C@@H](O)[C@H](n4cnc5c(N)ncnc54)O[C@@H]3COP(=O)(S)O[C@H]3[C@@H](O)[C@H](n4ccc5c(=O)[nH]c(N)nc54)O[C@@H]3COP(=O)(S)O[C@H]3[C@@H](O)[C@H](n4ccc(=O)[nH]c4=O)O[C@@H]3CO)[C@H]2O)c(=O)n1 (some centres undefined)
remaining at 10 min [1]: 84% | fold change (FC) [2]: 1.6 | Ratio [3]: 10.9 | Activity [4]: inactive | Activity [5]: Active | Activity [6]: 434 pg/mL | Activity [7]: 68 pg/mL | Activity [8]: 131 pg/mL | Activity [9]: 5790 pg/mL | Activity [10]: 9960 pg/mL | Activity [11]: 155 pg/mL | Activity [12]: 56000 pg/mL | Activity [13]: 2760 pg/mL | Activity [14]: 306 pg/mL | Activity [15]: Active | Activity [16]: Active | Activity [17]: Active | Activity [18]: Active | Activity [19]: Active | Activity [20]: Active | Activity [21]: Active | IFN-alpha [22]: 183 pg/mL

Nc1ccn([C@@H]2O[C@H](COP(=O)(S)O[C@H]3[C@@H](O)[C@H](n4cnc5c(N)ncnc54)O[C@@H]3CO)[C@@H](OP(=O)(S)OC[C@H]3O[C@@H](n4ccc(=O)[nH]c4=O)[C@H](O)[C@@H]3OP(=O)(S)OC[C@H]3O[C@@H](n4ccc5c(=O)[nH]c(N)nc54)[C@H](O)[C@@H]3OP(=O)(S)OC[C@H]3O[C@@H](n4ccc(N)nc4=O)[C@H](O)[C@@H]3OP(=O)(S)OC[C@H]3O[C@@H](n4ccc5c(=O)[nH]c(N)nc54)[C@H](O)[C@@H]3OP(=O)(S)OC[C@H]3O[C@@H](n4cnc5c(N)ncnc54)[C@H](O)[C@@H]3OP(=O)(S)OC[C@H]3O[C@@H](n4ccc5c(=O)[nH]c(N)nc54)[C@H](O)[C@@H]3OP(=O)(S)OC[C@H]3O[C@@H](n4ccc(N)nc4=O)[C@H](O)[C@@H]3OP(=O)(S)OC[C@H]3O[C@@H](n4ccc(=O)[nH]c4=O)[C@H](O)[C@@H]3OP(=O)(S)OC[C@H]3O[C@@H](n4ccc(=O)[nH]c4=O)[C@H](O)[C@@H]3OP(=O)(S)OCC(O)COP(=O)(S)O[C@H]3[C@@H](O)[C@H](n4ccc(=O)[nH]c4=O)O[C@@H]3COP(=O)(S)O[C@H]3[C@@H](O)[C@H](n4ccc(=O)[nH]c4=O)O[C@@H]3COP(=O)(S)O[C@H]3[C@@H](O)[C@H](n4ccc(N)nc4=O)O[C@@H]3COP(=O)(S)O[C@H]3[C@@H](O)[C@H](n4ccc5c(=O)[nH]c(N)nc54)O[C@@H]3COP(=O)(S)O[C@H]3[C@@H](O)[C@H](n4cnc5c(N)ncnc54)O[C@@H]3COP(=O)(S)O[C@H]3[C@@H](O)[C@H](n4ccc5c(=O)[nH]c(N)nc54)O[C@@H]3COP(=O)(S)O[C@H]3[C@@H](O)[C@H](n4ccc(N)nc4=O)O[C@@H]3COP(=O)(S)O[C@H]3[C@@H](O)[C@H](n4ccc5c(=O)[nH]c(N)nc54)O[C@@H]3COP(=O)(S)O[C@H]3[C@@H](O)[C@H](n4ccc(=O)[nH]c4=O)O[C@@H]3COP(=O)(S)O[C@H]3[C@@H](O)[C@H](n4ccc(N)nc4=O)O[C@@H]3COP(=O)(S)O[C@H]3[C@@H](O)[C@H](n4cnc5c(N)ncnc54)O[C@@H]3CO)[C@H]2O)c(=O)n1 (some centres undefined)
remaining at 10 min [1]: 71% | fold change (FC) [2]: 1.7 | Ratio [3]: 15.9 | Activity [4]: inactive | Activity [5]: Active | Activity [6]: 337 pg/mL | Activity [7]: 256 pg/mL | Activity [8]: 266 pg/mL | Activity [9]: 4890 pg/mL | Activity [10]: 8980 pg/mL | Activity [11]: 395 pg/mL | Activity [12]: 51400 pg/mL | Activity [13]: 2580 pg/mL | Activity [14]: 196 pg/mL | Activity [15]: Active | Activity [16]: Active | Activity [17]: Active | Activity [18]: Active | Activity [19]: Active | Activity [20]: Active | Activity [21]: Active | IFN-alpha [22]: 131 pg/mL
